Screening data as filed in PubChem.
RanGTP-Impb inh: disruptors of Ran-importin-beta complex formation – biochemical, FRET, CFP-Ran, YFP-importin-beta, homogeneous, primary screen; cell-free CFP-Ran/YFP-importin-beta FRET ratio; inhibition, % (no concentration beside the values); hit rate 1.1% among 300,000; AID 2216;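 active = more than half of the replicate wells show a fall in the fluorescence ratio signal beyond about 16%, limit read from the data, passing the limit was not always enough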;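 note: 0% = DMSO wells and 100% = Ran loaded with GDP instead of GTP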
Hck-Nef inh: inhibitors of human Hck kinase activated by Nef; inhibition, % at 20 µM; hit rate 0.68% among 220,000; Recombinant Hck-YEEI plus Nef, Z-Lyte FRET kinase assay; P08631;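 active = Hck-Nef kinase inhibition above about 50%, limit read from the data; inactive = inhibition below that limit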;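 note: 0% = DMSO with Hck plus Nef and 100% = Hck alone without Nef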
Runt-SMMHC FRET: inhibitors of human RUNX1 Runt domain binding to CBFb-SMMHC; Q01196+Q13951; hit rate 0.74% among 220,000; Cerulean-Runt/Venus-CBFb-SMMHC FRET ratio 530/480, 1 h; inhibition, % at 20 µM;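 active = mean inhibition across duplicate retests at 20 µM reaching about 50%, limit read from the data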;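 note: 0% = DMSO wells and 100% = wells with excess untagged CBFb-SMMHC; inhibitors lower the FRET ratio by blocking Runt binding to CBFb-SMMHC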
Runt-CBFb FRET: blocks binding of human RUNX1 Runt domain to CBFb | hit rate 0.46% among 220,000 | inhibition, % at 20 µM | AID 1496 | Cerulean-Runt/Venus-CBFb FRET ratio 530/480, 1 h | Q01196+Q13951;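 active = inhibition over about 50% at 20 µM in the single-dose screen, limit read from the data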;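 note: 0% = DMSO wells and 100% = excess unlabeled CBFb competitor control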
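Buffer or medium: Tris pH 7.5 buffer with BSA. Assay system: Cerulean-labeled Runt domain protein. Amount: each fluorescent fusion protein 100 nM. Read-out basis: loss of energy transfer signal. Incubation: 1 h compound exposure, room temperature. Probe or stimulus: Venus-CBFb binding partner, 100 nM. Detection: FRET, excitation 422 nm, emission at 530 and 480 nm.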
RBBP9 inh: blocks human serine hydrolase RBBP9; inhibition, % at 7.94 µM; hit rate 0.2% among 220,000; recombinant RBBP9, FP-Rh probe fluorescence polarization; AID 1515;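 active = inhibition above the campaign mean of all tested compounds plus 3 SD, cut at about 14% in these data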;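 note: plate controls were DMSO wells with RBBP9 for no effect and wells lacking RBBP9 protein for full effect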
Target sequence (O75884 whole entry, looked up): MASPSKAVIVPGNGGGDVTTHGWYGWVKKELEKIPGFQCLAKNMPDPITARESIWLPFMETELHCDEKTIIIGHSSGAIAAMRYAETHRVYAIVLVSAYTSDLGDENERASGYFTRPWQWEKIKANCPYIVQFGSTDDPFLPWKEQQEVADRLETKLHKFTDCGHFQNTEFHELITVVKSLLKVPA
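Test system: recombinant human RBBP9. Quantity: 2.5 µM RBBP9 dispensing solution, before mixing. Detection: FP readout at 525/598 nm. Reagent: Serine-hydrolase probe FP-Rh, 375 nM pre-mixing. Measure: % inhibition. Control set: DMSO-treated enzyme wells and wells lacking RBBP9. Buffer or medium: Tris-NaCl-Pluronic buffer, pH 8.0. Times: preincubation 30 min plus labeling 45 min at 25 °C.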
PfM18AAP inh-1: blocks P. falciparum M18 aspartyl aminopeptidase; recombinant PfM18AAP, H-Glu-NHMec fluorogenic cleavage; inhibition, % at 7.35 µM; hit rate 1.2% among 290,000; AID 1822;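 active = inhibition above the campaign mean inhibition over all tested compounds plus 3 SD, cut at about 28% in these data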;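 note: 0% = plate median of test compound wells and 100% = 2 mM ZnCl2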
PfM18AAP inh-2: PfM18AAP inhibition, confirmation; shares compounds with PfM18AAP inh-1; recombinant PfM18AAP, H-Glu-NHMec fluorogenic cleavage; inhibition, % at 7.35 µM; hit rate 28% among 2,400;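 active = mean inhibition over replicate wells above the hit cutoff set for the earlier primary screen, cut at about 29% in these data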;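 note: 0% = median of test compound wells and 100% = 2 mM ZnCl2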
CTSL1 confirm: counter-screen for PFM18AAP inhibitors: confirmation of human cathepsin L inhibitors; 2,400 tested, under 10 active; shares compounds with PfM18AAP inh-1; purified cathepsin L1, Z-Leu-Arg-MCA fluorescence; AID 2178; inhibition, % at 5.96 µM;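 active = average inhibition across replicates above the hit cutoff set in the earlier primary screen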;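 note: 0% = median of test compound wells and 100% = Z-Phe-Ala-diazomethylketone 1 µM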
Target sequence (P07711 whole entry, looked up): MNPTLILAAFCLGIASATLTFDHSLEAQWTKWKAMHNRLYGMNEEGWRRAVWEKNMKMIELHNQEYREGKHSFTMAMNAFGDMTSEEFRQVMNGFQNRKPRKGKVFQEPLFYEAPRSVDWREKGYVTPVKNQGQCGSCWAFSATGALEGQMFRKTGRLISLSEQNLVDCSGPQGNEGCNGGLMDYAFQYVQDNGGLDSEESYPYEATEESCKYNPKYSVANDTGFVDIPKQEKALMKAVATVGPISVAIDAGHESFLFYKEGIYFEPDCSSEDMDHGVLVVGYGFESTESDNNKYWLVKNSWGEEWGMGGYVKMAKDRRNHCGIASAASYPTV
Numbers without * were called inactive. Rows were chosen to be rich in hits. Some 2.9% of all compounds tested hit in one or more screens of this group.

For CCOC(=O)N1CCC(NC(=O)c2ccc3c(c2)N=C(CC)c2ccccc2S3)CC1 the results were RanGTP-Impb inh -1 and PfM18AAP inh-1 3.
Screening NS(=O)(=O)c1ccc(NC(=S)NC2CCCCC2)cc1 returned RanGTP-Impb inh 4, Hck-Nef inh 21, Runt-SMMHC FRET 24, Runt-CBFb FRET 45, RBBP9 inh -4, PfM18AAP inh-1 43*, PfM18AAP inh-2 -4 and CTSL1 confirm 1.
For Cc1ccc(NC(=O)CSc2ncn[nH]2)cc1 the results were RanGTP-Impb inh 1, Hck-Nef inh 25, Runt-SMMHC FRET 1, Runt-CBFb FRET 2, RBBP9 inh -5, PfM18AAP inh-1 32*, PfM18AAP inh-2 11 and CTSL1 confirm 0.
`COc1ccc(-n2nnc3c(SC(C(C)=O)C(=O)N(C)C)ncnc32)cc1` (stereo unspecified) gave RanGTP-Impb inh 3, PfM18AAP inh-1 46*, PfM18AAP inh-2 2 and CTSL1 confirm -2.
COc1cccc(/C=C2\SC(=O)N(CCC(=O)N3CCC(C(=O)O)CC3)C2=O)c1 was read as RanGTP-Impb inh 1, PfM18AAP inh-1 35*, PfM18AAP inh-2 -38 and CTSL1 confirm 3.
For NC(=O)C1CCN(C(=O)C(=O)c2cn(CC(=O)N3CCCC3)c3ccccc23)CC1 the results were RanGTP-Impb inh -5, PfM18AAP inh-1 43*, PfM18AAP inh-2 -41 and CTSL1 confirm -3.
COCC(C)NC(=O)NC1(C(F)(F)F)Oc2ccc(Cl)cc2O1 (stereo unspecified) was read as RanGTP-Impb inh 0, Hck-Nef inh 3, Runt-SMMHC FRET 0, Runt-CBFb FRET 3, RBBP9 inh -1, PfM18AAP inh-1 79*, PfM18AAP inh-2 66* and CTSL1 confirm 3.
Screening S=C1NC2=C(CCCC2=C2SCCCS2)C(c2ccccc2)N1 (stereo unspecified) returned RanGTP-Impb inh -2, Hck-Nef inh -7, Runt-SMMHC FRET -4, Runt-CBFb FRET -6, RBBP9 inh 3 and PfM18AAP inh-1 -8.
For O=c1c2ccccc2c(/C=N/n2cnnc2)c(O)n1-c1ccccc1 the results were RanGTP-Impb inh -2, Hck-Nef inh 1, Runt-SMMHC FRET 4, Runt-CBFb FRET 2, RBBP9 inh -11, PfM18AAP inh-1 65*, PfM18AAP inh-2 72* and CTSL1 confirm 1.
`COc1ccc(NC(=S)Nn2cnnc2)c(OC)c1` gave PfM18AAP inh-1 72*, PfM18AAP inh-2 80* and CTSL1 confirm -3.
`O=[N+]([O-])c1ccc(NC(=S)N2CCN(c3ccc(F)cc3)CC2)cc1` gave RanGTP-Impb inh -2, Hck-Nef inh 0, Runt-SMMHC FRET 1, Runt-CBFb FRET 0, RBBP9 inh -8 and PfM18AAP inh-1 9.
Cc1cccc(Nc2nc(Cl)ncc2F)c1C was read as RanGTP-Impb inh 1 and PfM18AAP inh-1 -2.
O=[N+]([O-])c1ccc(NNS(=O)(=O)c2cc(Cl)ccc2Cl)nc1 was read as RanGTP-Impb inh 2, PfM18AAP inh-1 55*, PfM18AAP inh-2 -3 and CTSL1 confirm 1.
For Clc1ccc(NCn2cncn2)nc1 the results were RanGTP-Impb inh -9, Hck-Nef inh 3, Runt-SMMHC FRET -4, Runt-CBFb FRET 1, RBBP9 inh 6, PfM18AAP inh-1 78*, PfM18AAP inh-2 63* and CTSL1 confirm 4.
`CS/C(N)=N/N=C/c1cc(Br)cc(Br)c1O` gave RanGTP-Impb inh -5, Hck-Nef inh 10, Runt-SMMHC FRET 23, Runt-CBFb FRET 10, RBBP9 inh 0 and PfM18AAP inh-1 24.
NS(=O)(=O)c1ccc(CCNC(=O)C(c2ccccc2)c2ccccc2)cc1 was read as RanGTP-Impb inh 2 and PfM18AAP inh-1 -3.
`Cc1cccc(CNC(=O)C2CCC(=O)N(C3CCCCCC3)C2)c1` (stereo unspecified) gave RanGTP-Impb inh 4 and PfM18AAP inh-1 -5.
`COc1ccc(-c2cn(-c3ccccc3)c(=S)[nH]2)cc1OC` gave RanGTP-Impb inh 3, PfM18AAP inh-1 44*, PfM18AAP inh-2 11 and CTSL1 confirm -5.
Screening CC(C)(C)C(=O)NC(=S)Nc1ccc(Cc2ccncc2)cc1 returned RanGTP-Impb inh 7 and PfM18AAP inh-1 -7.
O=C(NCc1cccnc1)NC(C(F)(F)F)C(F)(F)F was read as RanGTP-Impb inh -4, Hck-Nef inh 1, Runt-SMMHC FRET 2, Runt-CBFb FRET 0, RBBP9 inh -4 and PfM18AAP inh-1 1.
Screening O=C(COc1ccccc1C(=O)N/N=C\c1ccc(O)c(O)c1)N/N=C/c1ccc(O)c(O)c1 returned RanGTP-Impb inh 0, Hck-Nef inh 19, Runt-SMMHC FRET 1, Runt-CBFb FRET 12, RBBP9 inh -12, PfM18AAP inh-1 76*, PfM18AAP inh-2 74* and CTSL1 confirm 0.
Screening Cc1cccc(Nc2nc3c(s2)CCCC3)c1 returned RanGTP-Impb inh 0, Hck-Nef inh 1, Runt-SMMHC FRET 5, Runt-CBFb FRET 18, RBBP9 inh -2, PfM18AAP inh-1 32*, PfM18AAP inh-2 -9 and CTSL1 confirm -1.
COc1ccccc1C(=O)N/C(=C/c1ccco1)C(=O)Nc1cccc(C(=O)O)c1 was read as RanGTP-Impb inh 5 and PfM18AAP inh-1 16.
For c1ccc(C(c2ccccn2)c2ccccn2)cc1 the results were RanGTP-Impb inh -3, Hck-Nef inh -36, Runt-SMMHC FRET 1, Runt-CBFb FRET 1, RBBP9 inh -8 and PfM18AAP inh-1 1.
